Laboratory results as given in PMC3288198 (ACS Chemical Biology, 2011).
Read-outs that look alike come from different tables or passages of the source.

Key:
[1] = molecular target: HDAC2 (Homo sapiens, UniProt Q92769); test: HDAC deacetylase homogenous fluorescence assay, HDAC2; format: biochemical; conditions: for Ki: read-out: HDAC2 Ki, converted from IC50 using Cheng-Prusoff equation
In short: (§1)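 Baculovirus-expressed recombinant human enzyme (HDAC3 as HDAC3/N-CoR2 complex) incubated with serially diluted test compound over a 12-point titration. Substrate: acetylated AMC-K(Ac)GL. Deacetylated product cleaved by lysine peptidase to free MCA, read at ex 355/em 460 nm. Data normalised to control plate by plate. IC50 and SD from non-linear regression; Ki via Cheng-Prusoff, Ki = IC50/(1+[S]/Km).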

[2] = molecular target: HDAC4 (Homo sapiens, UniProt P56524); test: HDAC deacetylase homogenous fluorescence assay, HDAC4; format: biochemical
[3] = molecular target: HDAC1 (Homo sapiens, UniProt Q13547); test: HDAC deacetylase homogenous fluorescence assay, HDAC1; format: biochemical
In short: as §1

[4] = molecular target: T1, HDAC8 (Homo sapiens, UniProt Q9BY41); test: HDAC deacetylase homogenous fluorescence assay, HDAC8; format: biochemical
T1 sequence (Q9BY41 1-377): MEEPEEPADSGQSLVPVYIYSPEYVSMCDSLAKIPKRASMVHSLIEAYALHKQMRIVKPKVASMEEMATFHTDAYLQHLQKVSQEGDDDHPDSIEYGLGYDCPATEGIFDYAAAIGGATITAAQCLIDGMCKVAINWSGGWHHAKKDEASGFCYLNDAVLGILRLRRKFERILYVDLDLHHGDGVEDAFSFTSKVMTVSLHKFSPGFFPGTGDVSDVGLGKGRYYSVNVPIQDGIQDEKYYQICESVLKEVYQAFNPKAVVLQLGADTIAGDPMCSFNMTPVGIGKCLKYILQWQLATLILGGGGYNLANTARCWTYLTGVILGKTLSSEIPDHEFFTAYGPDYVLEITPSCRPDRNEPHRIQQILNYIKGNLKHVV
In short: (§2)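 Recombinant human enzyme (HDAC5, 8, 9 baculovirus-expressed) incubated with serially diluted test compound over a 12-point titration. Substrate: trifluoroacetylated AMC-K(TFA)GL. Peptidase development releases MCA, read at ex 355/em 460 nm. Activity normalised to plate controls. IC50 and SD by non-linear regression; Ki by Cheng-Prusoff, Ki = IC50/(1+[S]/Km).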

[5] = molecular target: HDAC5 (Homo sapiens, UniProt Q9UQL6); test: HDAC deacetylase homogenous fluorescence assay, HDAC5; format: biochemical
In short: as §2

[6] = molecular target: T2, HDAC10 (Homo sapiens, UniProt Q969S8); test: HDAC deacetylase homogenous fluorescence assay, HDAC10; format: biochemical
T2 sequence (Q969S8 1-669): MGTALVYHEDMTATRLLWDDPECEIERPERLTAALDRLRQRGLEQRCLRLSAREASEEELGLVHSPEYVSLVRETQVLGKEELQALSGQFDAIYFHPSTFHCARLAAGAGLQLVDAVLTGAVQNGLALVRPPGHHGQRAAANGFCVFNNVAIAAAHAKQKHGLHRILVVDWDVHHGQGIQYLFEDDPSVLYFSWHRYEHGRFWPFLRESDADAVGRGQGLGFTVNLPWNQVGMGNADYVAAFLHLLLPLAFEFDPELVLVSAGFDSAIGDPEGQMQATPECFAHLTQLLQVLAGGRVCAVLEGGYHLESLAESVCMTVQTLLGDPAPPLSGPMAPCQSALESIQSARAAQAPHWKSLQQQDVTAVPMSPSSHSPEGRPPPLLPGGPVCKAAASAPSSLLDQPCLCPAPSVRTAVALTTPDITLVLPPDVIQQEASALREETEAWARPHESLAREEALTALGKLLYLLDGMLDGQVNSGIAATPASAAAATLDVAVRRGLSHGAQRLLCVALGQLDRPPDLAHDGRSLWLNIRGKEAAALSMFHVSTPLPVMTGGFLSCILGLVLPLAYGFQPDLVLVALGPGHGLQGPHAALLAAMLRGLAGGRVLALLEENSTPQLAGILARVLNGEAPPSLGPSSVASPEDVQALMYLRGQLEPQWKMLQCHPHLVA
In short: as §1

[7] = tested on: ubiquitinated protein; test: Western blot of total ubiquitinated protein in MV4-11 cells; format: cell-based, human; conditions: within 3 hr
[8] = tested on: acetylated tubulin; test: Western blot of acetylated tubulin in MV4-11 cells; format: cell-based, human
In short: (§3)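 MV4-11 cells (10% heat-inactivated FBS, 37°C, 5% CO2) treated with test compound at a range of concentrations. Washed in cold HBSS and lysed 30 min in low-salt Tris pH 7.4 buffer with protease/phosphatase inhibitors and 1 μM TSA, then sonicated. LDS-denatured lysates run on 4–12% gradient gels. Probes: acetyl-H3, acetyl-H4, total H3, acetyl-α-tubulin, tubulin. HRP secondary, ECL read-out.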

[9] = tested on: non-proliferating PBMC (no mitogen stimulation); test: Viability of resting PBMC; format: cell-based, human
[10] = tested on: acetylated histone H3 and H4; test: Western blot of acetylated histone H3/H4 in MV4-11 cells; format: cell-based, human
In short: as §3

[11] = read-out: HDAC2 IC50, 12 point titration, acetylated substrate
[12] = read-out: HDAC4 IC50, 12 point titration, trifluoroacetylated substrate
[13] = read-out: HDAC4 Ki, converted from IC50 using Cheng-Prusoff equation
[14] = read-out: HDAC1 IC50, 12 point titration, acetylated substrate
[15] = read-out: HDAC1 Ki, converted from IC50 using Cheng-Prusoff equation
[16] = read-out: HDAC8 IC50, 12 point titration, trifluoroacetylated substrate
[17] = read-out: HDAC8 Ki, converted from IC50 using Cheng-Prusoff equation
[18] = read-out: HDAC5 IC50, 12 point titration, trifluoroacetylated substrate
[19] = read-out: HDAC5 Ki, converted from IC50 using Cheng-Prusoff equation
[20] = read-out: HDAC10 IC50, 12 point titration, acetylated substrate

Chain of HDAC2 (Q92769 whole entry): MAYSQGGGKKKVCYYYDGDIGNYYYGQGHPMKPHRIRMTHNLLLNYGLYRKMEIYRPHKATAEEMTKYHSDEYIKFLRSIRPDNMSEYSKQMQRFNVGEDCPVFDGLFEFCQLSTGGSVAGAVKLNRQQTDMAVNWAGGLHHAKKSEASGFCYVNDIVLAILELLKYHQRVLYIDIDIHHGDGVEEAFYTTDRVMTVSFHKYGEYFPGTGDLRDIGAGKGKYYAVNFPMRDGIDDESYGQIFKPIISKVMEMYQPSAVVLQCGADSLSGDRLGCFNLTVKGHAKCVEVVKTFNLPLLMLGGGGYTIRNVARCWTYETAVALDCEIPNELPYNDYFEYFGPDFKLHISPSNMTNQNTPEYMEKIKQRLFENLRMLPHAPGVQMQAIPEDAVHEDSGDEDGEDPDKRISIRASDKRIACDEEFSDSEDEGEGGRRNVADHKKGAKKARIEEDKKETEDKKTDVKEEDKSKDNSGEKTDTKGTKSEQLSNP
Chain of HDAC5 (Q9UQL6 whole entry): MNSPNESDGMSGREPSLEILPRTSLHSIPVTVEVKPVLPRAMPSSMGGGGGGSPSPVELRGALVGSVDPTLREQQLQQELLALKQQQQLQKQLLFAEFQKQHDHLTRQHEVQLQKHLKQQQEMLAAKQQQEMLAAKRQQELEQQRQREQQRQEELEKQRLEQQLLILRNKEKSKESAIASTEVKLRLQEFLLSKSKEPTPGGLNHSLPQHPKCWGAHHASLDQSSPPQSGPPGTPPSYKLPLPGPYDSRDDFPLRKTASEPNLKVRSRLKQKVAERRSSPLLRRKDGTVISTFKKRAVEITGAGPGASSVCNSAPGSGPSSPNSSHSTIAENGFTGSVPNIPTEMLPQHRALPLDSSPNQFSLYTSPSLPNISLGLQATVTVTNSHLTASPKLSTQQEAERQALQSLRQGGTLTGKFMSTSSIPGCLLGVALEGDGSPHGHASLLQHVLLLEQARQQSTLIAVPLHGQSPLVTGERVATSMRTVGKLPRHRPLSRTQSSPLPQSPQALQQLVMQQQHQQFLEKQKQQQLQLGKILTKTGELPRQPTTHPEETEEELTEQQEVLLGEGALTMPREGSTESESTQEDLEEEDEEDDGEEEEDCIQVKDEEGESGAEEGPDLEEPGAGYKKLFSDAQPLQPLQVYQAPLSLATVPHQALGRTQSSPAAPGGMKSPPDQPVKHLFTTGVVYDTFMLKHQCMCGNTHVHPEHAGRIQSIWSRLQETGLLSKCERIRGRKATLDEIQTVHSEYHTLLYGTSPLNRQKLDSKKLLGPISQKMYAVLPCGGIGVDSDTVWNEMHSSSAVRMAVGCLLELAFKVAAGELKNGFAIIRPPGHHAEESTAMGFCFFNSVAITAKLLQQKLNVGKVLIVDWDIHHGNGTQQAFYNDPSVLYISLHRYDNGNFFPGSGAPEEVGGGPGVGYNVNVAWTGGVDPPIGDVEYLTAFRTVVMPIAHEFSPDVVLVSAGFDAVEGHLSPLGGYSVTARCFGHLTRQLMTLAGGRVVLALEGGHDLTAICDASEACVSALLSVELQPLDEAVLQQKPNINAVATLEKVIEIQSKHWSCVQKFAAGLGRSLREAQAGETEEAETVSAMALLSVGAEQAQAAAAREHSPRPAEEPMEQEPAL
Chain of HDAC1 (Q13547 whole entry): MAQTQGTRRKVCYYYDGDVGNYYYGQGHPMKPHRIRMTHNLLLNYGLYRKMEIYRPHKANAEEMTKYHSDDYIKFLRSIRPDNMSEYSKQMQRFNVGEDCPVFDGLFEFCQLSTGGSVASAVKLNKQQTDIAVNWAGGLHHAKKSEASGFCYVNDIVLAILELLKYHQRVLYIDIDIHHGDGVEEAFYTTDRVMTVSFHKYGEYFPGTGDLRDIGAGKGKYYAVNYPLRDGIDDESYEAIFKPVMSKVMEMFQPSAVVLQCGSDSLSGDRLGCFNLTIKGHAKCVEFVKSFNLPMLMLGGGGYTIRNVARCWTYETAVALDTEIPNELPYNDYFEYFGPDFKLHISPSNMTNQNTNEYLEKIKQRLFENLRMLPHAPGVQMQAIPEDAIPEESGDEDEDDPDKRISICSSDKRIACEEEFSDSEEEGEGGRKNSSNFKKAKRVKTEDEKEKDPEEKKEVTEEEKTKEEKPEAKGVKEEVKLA
Chain of HDAC4 (P56524 whole entry): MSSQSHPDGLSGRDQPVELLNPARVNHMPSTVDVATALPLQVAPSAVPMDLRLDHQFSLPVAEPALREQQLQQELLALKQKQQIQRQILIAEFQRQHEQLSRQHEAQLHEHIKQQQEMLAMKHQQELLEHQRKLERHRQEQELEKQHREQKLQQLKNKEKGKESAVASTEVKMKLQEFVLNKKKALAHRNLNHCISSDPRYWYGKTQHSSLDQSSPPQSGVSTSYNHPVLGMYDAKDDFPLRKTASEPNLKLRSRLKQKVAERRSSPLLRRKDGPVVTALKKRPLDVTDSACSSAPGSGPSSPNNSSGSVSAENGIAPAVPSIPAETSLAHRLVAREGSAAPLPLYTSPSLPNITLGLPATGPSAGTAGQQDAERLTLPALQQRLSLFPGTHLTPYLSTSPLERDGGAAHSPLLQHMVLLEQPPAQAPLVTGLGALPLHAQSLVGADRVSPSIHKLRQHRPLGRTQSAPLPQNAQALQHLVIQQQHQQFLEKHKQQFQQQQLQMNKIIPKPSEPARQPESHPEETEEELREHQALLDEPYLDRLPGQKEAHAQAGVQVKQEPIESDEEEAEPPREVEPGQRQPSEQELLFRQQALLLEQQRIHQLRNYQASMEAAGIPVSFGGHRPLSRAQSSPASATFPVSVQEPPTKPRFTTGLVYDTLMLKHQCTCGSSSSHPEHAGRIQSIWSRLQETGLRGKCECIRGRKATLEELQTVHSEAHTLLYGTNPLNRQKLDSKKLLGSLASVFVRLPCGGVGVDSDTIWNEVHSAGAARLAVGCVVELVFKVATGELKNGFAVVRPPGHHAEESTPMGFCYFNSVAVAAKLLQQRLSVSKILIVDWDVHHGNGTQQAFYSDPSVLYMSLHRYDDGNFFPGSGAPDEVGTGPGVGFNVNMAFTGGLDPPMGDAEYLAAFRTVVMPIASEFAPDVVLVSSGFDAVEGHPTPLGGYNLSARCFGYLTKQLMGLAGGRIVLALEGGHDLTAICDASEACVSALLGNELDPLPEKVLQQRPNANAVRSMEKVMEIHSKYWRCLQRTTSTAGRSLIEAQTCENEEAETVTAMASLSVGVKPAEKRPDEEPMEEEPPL

## OC[C@H]1O[C@H]([S-])[C@H](O)[C@@H](O)[C@@H]1O.[Au+] [Aurothioglucose, 1-thio-D-glucopyronaose gold salt]
[1]; [11]
  IC50: > 180000 nM
[2]; [12]
  IC50: 4100 ± 2100 nM
[2]; [13]
  Ki: 700 nM
[3]; [14]
  IC50: 4400 ± 1100 nM
[3]; [15]
  Ki: 470 nM
[4]; [16]
  IC50: 1400 ± 300 nM
[4]; [17]
  Ki: 1110 nM
[5]; [18]
  IC50: 720 ± 500 nM
[5]; [19]
  Ki: 390 nM
[6]; [20]
  IC50: 4900 ± 1500 nM
[6]; read-out: HDAC10 Ki, converted from IC50 using Cheng-Prusoff equation
  Ki: 2160 nM

## O=c1c2ccccc2[se]n1-c1ccccc1 [Ebselen, 2-phenyl-1,2-benzisoselenazol-3(2H)-one]
[1]
  IC50: 1400 ± 300 nM
  Ki: 80 nM
[2]
  IC50: 1200 ± 200 nM
  Ki: 200 nM
[3]
  IC50: 1500 ± 400 nM
  Ki: 150 nM
[4]
  IC50: 350 ± 200 nM
[5]
  IC50: 780 ± 100 nM
  Ki: 420 nM
[6]
  IC50: 950 ± 400 nM
  Ki: 420 nM

## NC(N)=Nc1ccc2[nH]c3c(c2c1)C[C@@]1(O)[C@H]2Cc4ccc(O)c5c4[C@@]1(CCN2CC1CC1)[C@H]3O5 [GNTI, guanidinyl-naltrindole di-trifluoroacetate]
[1]; [11]
  IC50: 26200 ± 7600 nM
[1]
  Ki: 1480 nM
[2]; [12]
  IC50: 13400 ± 1600 nM
[2]; [13]
  Ki: 2290 nM
[3]; [14]
  IC50: 30200 ± 7300 nM
[3]; [15]
  Ki: 3240 nM
[4]; [16]
  IC50: 2000 ± 400 nM
[4]; [17]
  Ki: 1580 nM
[5]; [18]
  IC50: 700 ± 100 nM
[5]; [19]
  Ki: 380 nM
[6]; [20]
  IC50: > 180000 nM

## O=C1C(SCCO)=C(SCCO)C(=O)c2ccccc21 [NSC-95397, 2,3-bis[(2-Hydroxyethyl)thio]-1,4-naphthoquinone]
[1]
  IC50: > 100000 nM
[7]
  total ubiquitinated protein level: increase in total ubiquitinated protein level
[8]
  induction of acetylated tubulin: induces hyperacetylated tubulin
[2]
  IC50: 7200 ± 2800 nM
  Ki: 1230 nM
[3]
  IC50: > 180000 nM
[4]
  IC50: 1300 ± 100 nM
  Ki: 1030 nM
[9]
  effect on resting (non-proliferating) PBMC viability: inactive
[9]; listed as NSC
  effect on resting (non-proliferating) PBMC viability: not affected
[5]
  IC50: 3100 ± 200 nM
  Ki: 1680 nM
[6]
  IC50: 14500 ± 1500 nM
  Ki: 6400 nM
[10]
  effect on acetylated histone H3/H4 levels: without an increase in acetylated histone levels

## COc1ccc2c(c1)CC[C@@H]1[C@@H]2CC[C@]2(C)[C@@H](NCCCCCCN3C(=O)C=CC3=O)CC[C@@H]12 [U-73122, 1-[6-[[(17beta)-3-methoxyestra-1,3,5([10])-trien-17-yl]amion]hexyl]-1H-pyrrole-2,5-dione]
[1]; [11]
  IC50: > 100000 nM
[2]; [12]
  IC50: 31200 ± 200 nM
[2]; [13]
  Ki: 5330 nM
[3]; [14]
  IC50: 38400 ± 15500 nM
[3]; [15]
  Ki: 4110 nM
[4]; [16]
  IC50: 10900 ± 3100 nM
[4]; [17]
  Ki: 8630 nM
[5]; [18]
  IC50: 10500 ± 7400 nM
[5]; [19]
  Ki: 5680 nM
[6]; [20]
  IC50: > 100000 nM
